Sampled rows, rich in hits. Any-hit rate of the full collection: about 1.6%.
proCasp3 act: activators of human procaspase-3 D3A mutant, primary screen, biochemical, absorbance, PC-3 D3A mutant, single concentration. Caspase-3 (Homo sapiens), P42574. recombinant procaspase-3 D3A, Ac-DEVD-pNA absorbance 405 nm. activation, % at 8.5 µM. hit rate 0.11% among 330,000;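 active means activation above the mean of all tested compounds plus 3 SD, cut at about 21% in these data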
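Assay system – Procaspase-3 D3A mutant, all three cleavage aspartates alanine · Controls – DMSO-only low control, 5 µM PC-3 D3A high control · Schedule – 1 h compound preincubation, 2 h substrate hydrolysis at 25 °C · Signal – 405 nm absorbance of p-nitroaniline, reads at 0 and 120 min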
PLCg1 inh: PLC-gamma1 enzyme inhibitors, primary screen, biochemical, fluorescence, purified enzyme. 1-phosphatidylinositol 4,5-bisphosphate phosphodiesterase gamma-1 (Homo sapiens), P19174. fluorogenic substrate. inhibition, % at 12.2 µM. hit rate 0.84% among 370,000. AID 720700, 2013; in the data active means inhibition above about 9.5%
HGIII-sPLA2 inh: human group III sPLA2 inhibitors, primary screen, biochemical, QFRET, BODIPY PC-A2 liposome substrate. inhibition, % at 12.2 µM. QFRET BODIPY PC-A2 liposome hydrolysis, fluorescence. hit rate 0.56% among 370,000. AID 743126, 2013;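 active means inhibition above mean plus 3 SD of compounds lying within the high and low control bounds, cut at about 19% in these data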
Target sequence (Q9NZ20 whole entry, looked up): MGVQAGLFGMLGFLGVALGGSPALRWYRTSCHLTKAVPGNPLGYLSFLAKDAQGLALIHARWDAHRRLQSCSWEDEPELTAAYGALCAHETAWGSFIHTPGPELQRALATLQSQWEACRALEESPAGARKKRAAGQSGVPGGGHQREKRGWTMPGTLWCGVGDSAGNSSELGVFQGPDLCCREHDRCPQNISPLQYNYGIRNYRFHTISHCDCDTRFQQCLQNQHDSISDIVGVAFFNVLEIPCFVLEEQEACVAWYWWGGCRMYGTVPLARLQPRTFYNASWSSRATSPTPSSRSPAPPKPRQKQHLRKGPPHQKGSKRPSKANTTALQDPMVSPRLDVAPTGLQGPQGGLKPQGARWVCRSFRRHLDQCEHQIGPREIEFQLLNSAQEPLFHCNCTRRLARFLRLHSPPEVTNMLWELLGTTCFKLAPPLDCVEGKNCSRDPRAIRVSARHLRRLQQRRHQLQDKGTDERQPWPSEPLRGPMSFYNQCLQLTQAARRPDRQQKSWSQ
PLCb3 inh: human PLC-beta3 inhibitors, primary screen, biochemical, fluorescence. 1-phosphatidylinositol 4,5-bisphosphate phosphodiesterase beta-3 (Homo sapiens), Q01970. Purified PLC-beta3, fluorogenic substrate. inhibition, % at 12.2 µM. hit rate 0.18% among 370,000
procasp7 counter: procaspase-7 activators, primary screen, counter-screen for procaspase-3 activator project, biochemical, absorbance, HTS, human. Caspase-7 (Homo sapiens), P55210. recombinant procaspase-7, Ac-DEVD-pNA absorbance 405 nm; D23A/D198A/D206A triple mutant, cannot self-cleave; scale: DMSO 0, 5 µM enzyme 100. activation, % at 8.5 µM. hit rate 0.093% among 330,000;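 active means percent activation above the screen-wide mean plus 3 SD, cut at about 25% in these data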
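signal = Epi-absorbance of released pNA at 405 nm, two timepoints | assay system = Uncleavable procaspase-7 mutant enzyme | reagent = Ac-DEVD-pNA substrate, 400 µM as added | times = 1 h enzyme–compound preincubation and 2 h substrate reaction, both 25 °C | benchmarks = low DMSO alone, high DMSO plus 5 µM PC-7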
PLCgamma1 ctr: PLC-gamma1 enzyme inhibitors, counter-screen for PLC-beta3 inhibitor project, biochemical, fluorescence; shares compounds with PLCg1 inh; purified PLC-gamma1, fluorogenic substrate; inhibition, % at 12.3 µM; hit rate 3.1% among 3,300; AID 743258, 2014; in the data active means inhibition above about 9.5%
PLCb3 confirm: PLC-beta3 inhibitor confirmation, biochemical, fluorescence, purified enzyme; shares compounds with PLCg1 inh; fluorogenic substrate fluorescence; inhibition, % at 12.3 µM; hit rate 1% among 3,300; AID 743261, 2014
Of the large screens only hits and unclear results are named; the others gave an inactive call (follow-up assays come after a bar, where shown). Unless noted, no stated cut-off is given here; in the data, active means inhibition above about 11%; inactive means the rest.

CCOc1ccc(N2CC(C(=O)Nc3cccc(S(=O)(=O)N4CCCCC4)c3)CC2=O)cc1 (stereo unspecified)	PLCg1 inh 11 | PLCgamma1 ctr inactive | PLCb3 confirm inactive
CCC(C(=O)OCC(=O)Nc1cc(Cl)cc(Cl)c1)c1ccccc1 (stereo unspecified)	PLCb3 inh 11.1 | PLCgamma1 ctr inactive | PLCb3 confirm inactive
CCC(C(=O)NC1CCCC1)N(Cc1ccco1)C(=O)Cn1nnc(-c2ccc(C)cc2)n1 (stereo unspecified)	none
O=C(Cc1ccccc1)Nc1nccs1	none
COc1ccc(C2SCC(=O)N2CCCN(C)C)cc1 (stereo unspecified)	PLCb3 inh 13.2 | PLCgamma1 ctr inactive | PLCb3 confirm inactive
O=C(C(=O)N1CCN(C(=O)OCc2ccccc2)CC1)c1cccs1	none (no result: proCasp3 act, procasp7 counter)
CCn1c(O)c(C2=NCCCC2)c2ccccc21	PLCg1 inh 9.7 | PLCgamma1 ctr inactive | PLCb3 confirm inactive
FC(F)(F)c1ccccc1NC(=S)OCCN1CCCC12CCC(c1ccccc1)CC2 (stereo unspecified)	none (no result: proCasp3 act, procasp7 counter)
CCOC(=O)CNC(=O)CSc1nc2ccccc2c(=O)n1-c1ccc(Cl)cc1	none (no result: proCasp3 act, procasp7 counter)
C(=NOCc1ccccc1)c1ccncc1	PLCg1 inh 10 (no result: proCasp3 act, procasp7 counter) | PLCgamma1 ctr inactive | PLCb3 confirm inactive
CCCNC(=O)c1onc(CSc2nc3ccccc3[nH]2)c1C(=O)NCCC	none
CN(C)c1ccc(-c2n[nH]c(=S)n2-c2ccccc2)cc1	none
O=C(O)c1ccccc1-c1nc2ccccc2c(=O)[nH]1	PLCg1 inh 9.9 | PLCgamma1 ctr inactive | PLCb3 confirm inactive
CCc1nc2nc(C)c(NS(=O)(=O)c3ccc(F)cc3)c(=O)n2[nH]1	PLCg1 inh 11 | PLCgamma1 ctr inactive | PLCb3 confirm inactive
CNc1[nH]c(=O)[nH]c(=O)c1N=Nc1cc(Cl)ccc1Cl	none
CN1OC[C@@H]2CN(C(=S)NCCc3ccccc3)[C@H](c3ccccc3Br)C[C@@H]21	none (no result: proCasp3 act, procasp7 counter)
COc1ccc(NC(=O)CN2CCC(C(N)=O)(N3CCCCC3)CC2)c(OC)c1	none
CCC(C)NC(=O)CSc1nc2c(sc3ccccc32)c(=O)n1CCCN1CCOCC1 (stereo unspecified)	PLCg1 inh 9.9 | PLCgamma1 ctr inactive | PLCb3 confirm inactive
COc1ccc(NC(=O)NC2(C)CCS(=O)(=O)C2)cc1 (stereo unspecified)	PLCg1 inh 11.6 (no result: proCasp3 act, procasp7 counter) | PLCgamma1 ctr inactive | PLCb3 confirm inactive
Cc1ccc(S(=O)(=O)CCC(=O)N(CCCN2CCOCC2)c2nc3ccccc3s2)cc1	PLCg1 inh 13 | PLCgamma1 ctr inactive | PLCb3 confirm inactive
CC1=C(C(=O)N(C)C)CC(CC(=O)NCC2CCCCC2)C(=O)N1CCC1=CCCCC1 (stereo unspecified)	PLCg1 inh 11 (no result: proCasp3 act, procasp7 counter) | PLCgamma1 ctr inactive | PLCb3 confirm inactive
C=CCSC1=N/C(=C\c2cc(OCC)c(OC(C)=O)c([N+](=O)[O-])c2)C(=O)S1	PLCg1 inh 12 | PLCgamma1 ctr inactive | PLCb3 confirm inactive
O=c1[nH][nH]c2cc(=O)n(-c3ccc(Cl)cc3)nc12	none
CCc1nn(CCCC(=O)NCc2cc(Br)ccc2OC)c(=O)c2cc3occc3n12	none
COc1ccc(/C=N/Nc2ccc(C(F)(F)F)cc2[N+](=O)[O-])cc1O	PLCg1 inh 11 | PLCgamma1 ctr inactive | PLCb3 confirm inactive
CCCCN(CCCC)CC(O)COc1ccccc1C(=O)Nc1ccccc1 (stereo unspecified)	PLCb3 inh 11 | PLCgamma1 ctr inactive | PLCb3 confirm inactive
CCOC(=O)C1(CCc2ccccc2)CCN(Cc2ccccn2)CC1	PLCg1 inh 9.9 | PLCgamma1 ctr inactive | PLCb3 confirm inactive
CC(C)c1c(C(=O)N/N=C/c2ccc3c(c2)OCO3)nnn1-c1nonc1N	none
O=C(NCc1ccccc1)c1onc(CSc2ccc(F)c(F)c2)c1C(=O)NCc1ccccc1	PLCb3 inh 11.3 | PLCgamma1 ctr inactive | PLCb3 confirm inactive
CCOc1ccc(S(=O)(=O)N2CCN(C(=O)c3ccc(-n4cncn4)c([N+](=O)[O-])c3)CC2)cc1	none
C=CCn1c(SCC(=O)N2CCOCC2)nc2ccccc2c1=O	none
CCc1nc2ccc(C(=O)N3CCCC(C(N)=O)C3)cn2c1N(C)Cc1ccc(OC)cc1 (stereo unspecified)	PLCg1 inh 10 (no result: proCasp3 act, procasp7 counter) | PLCgamma1 ctr inactive | PLCb3 confirm inactive
O=C(O)c1ccc(-n2c(-c3cc(-c4ccco4)[nH]n3)n[nH]c2=S)cc1	PLCg1 inh 31.4 | PLCgamma1 ctr 22.6 | PLCb3 confirm inactive
Nc1c(N2CCCC2)cc(Cl)c2nonc12	none (no result: PLCg1 inh, HGIII-sPLA2 inh, PLCb3 inh)
CC(C)C(NC(=O)C12CC3CC(CC(C3)C1)C2)C(=O)NC1=NCCS1 (stereo unspecified)	none (no result: PLCg1 inh, HGIII-sPLA2 inh, PLCb3 inh)
O=C1CCCCC1CCS(=O)(=O)NCc1ccccc1 (stereo unspecified)	none (no result: proCasp3 act, procasp7 counter)
O=Cc1cccc(OCc2cccc3ccccc23)c1	none
COC(=O)CCC(C)C1CCC2C3CCC4CC(O)CCC4(C)C3=CC(=O)C12C (stereo unspecified)	PLCb3 inh 11 (no result: proCasp3 act, procasp7 counter) | PLCgamma1 ctr inactive | PLCb3 confirm inactive
N#CC(c1ccccc1)C(CC(=NO)c1ccccc1)c1ccccc1 (stereo unspecified)	none (no result: proCasp3 act, procasp7 counter)
CSCC[C@H](NC(=O)COc1ccc(Cl)cc1)C(=O)N1CCC2(CC1)NCCc1[nH]cnc12	PLCg1 inh 11.3 | PLCgamma1 ctr inactive | PLCb3 confirm inactive
CCOC(=O)C1CCN(CC(O)COc2ccc(C(C)(C)CC)cc2)CC1 (stereo unspecified)	PLCg1 inh 12.3 | PLCgamma1 ctr inactive | PLCb3 confirm inactive
Nc1nc(Cl)cc(Nc2ccccc2Cl)n1	none
Cc1ccc(C(=O)NC2CCCC2)s1	PLCg1 inh 10.4 | PLCgamma1 ctr inactive | PLCb3 confirm inactive
COc1cccc(C(=O)NCCN2CCOCC2)c1	none
COc1ccc(C(c2nnnn2C(C)(C)C)N2CCN(C/C=C/c3ccccc3)CC2)cc1 (stereo unspecified)	PLCg1 inh 11.4 (no result: proCasp3 act, procasp7 counter) | PLCgamma1 ctr inactive | PLCb3 confirm inactive
CC(C)CN1C(=O)[C@@]2(CC(=O)N(C)C2c2ccccc2)c2cc(-n3cc(CCc4ccccc4)nn3)ccc21 (stereo partly specified)	PLCg1 inh 10 (no result: proCasp3 act, procasp7 counter) | PLCgamma1 ctr inactive | PLCb3 confirm inactive
C#CC1(O)C2C=C(OC)C(=O)C1C(c1ccccc1)C2C (stereo unspecified)	none (no result: proCasp3 act, procasp7 counter)

Assay outcomes: PubChem BioAssay, The Scripps Research Institute Molecular Screening Center
